Screening results from PubChem BioAssay.
T cruzi growth-1: blocks T. cruzi growth in NIH3T3 culture; T. cruzi beta-gal in NIH3T3, GalScreen luminescence, 90 h; inhibition, % at 8.34 µM; actives 5.9% (n = 77,000); AID 624255;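 active = mean inhibition above about 93%, with at least 55% of replicates each passing it, limit read from the data, passing the limit was not always enough; inconclusive = only one of those two conditions holds; inactive = neither condition holds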
IDH1 mut inh: inhibitors of human IDH1 R132H; O75874; IDH1 R132H reductase, diaphorase/resazurin fluorescence, 60 min; inhibition, % at 10 µM; actives 0.18% (n = 70,000); in the data active = inhibition above about 34%; inconclusive = no clear call, values can overlap the other calls; inactive = below about 11%;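 also: 0% = DMSO and 100% = no enzyme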
GASC1 inh: KDM4C (human) demethylase inhibition; GST-KDM4C 2-372, H3K9me3 peptide, LANCE TR-FRET; Q9H3R0; inhibition, % at 12.5 µM; actives 0.15% (n = 96,000);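 active = mean replicate inhibition above about 25%, with at least 55% of replicates also reaching it, limit read from the data, passing the limit was not always enough; inconclusive = only one of those two conditions met; inactive = neither condition met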
Target sequence (Q9H3R0 2-372 limits assumed): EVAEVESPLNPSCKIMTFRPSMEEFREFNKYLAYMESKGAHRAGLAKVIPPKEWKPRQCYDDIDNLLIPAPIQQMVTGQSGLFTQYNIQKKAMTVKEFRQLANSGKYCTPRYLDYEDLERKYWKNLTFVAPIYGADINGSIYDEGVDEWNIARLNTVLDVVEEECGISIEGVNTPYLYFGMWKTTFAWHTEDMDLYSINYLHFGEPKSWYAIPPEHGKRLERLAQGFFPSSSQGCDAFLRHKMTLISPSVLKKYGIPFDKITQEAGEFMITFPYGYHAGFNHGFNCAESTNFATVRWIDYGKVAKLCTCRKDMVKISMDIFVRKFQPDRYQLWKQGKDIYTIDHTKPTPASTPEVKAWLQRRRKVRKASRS
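Material: N-terminal GST-fused human GASC-1 (KDM4C) fragment, residues 2-372. Input: 10 nM enzyme. Incubation: enzyme reaction 30 min, then detection 60 min, both room temperature. Doses: one test concentration per compound. Read-out basis: inhibition from TR-FRET ratio decrease. Detection: LANCE TR-FRET, excitation 340 nm, emissions 618 and 671 nm.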
T cruzi growth-2: Trypanosoma cruzi proliferation inhibition | shares compounds with T cruzi growth-1 | T. cruzi beta-gal in NIH3T3, GalScreen luminescence, 90 h | inhibition, % at 8.35 µM | actives 72% (n = 5,600);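 active = mean replicate inhibition above about 95% and at least 55% of replicates individually reaching it, limit read from the data; inconclusive = only one of the two criteria is met; inactive = neither criterion is met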
T cruzi growth-3: inhibitors of T. cruzi proliferation; shares compounds with T cruzi growth-1; T. cruzi beta-gal in NIH3T3, GalScreen luminescence, 90 h; inhibition, % at 2.09 µM; actives 21% (n = 5,600); AID 651740;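 active = mean inhibition above about 95%, with at least 55% of replicates also reaching it, limit read from the data; inconclusive = meets just one of the two conditions; inactive = meets neither condition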;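 also: plate controls were neutral control median for no effect and positive control median for full effect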
3T3 cytotox: NIH/3T3 (mouse) viability loss; shares compounds with T cruzi growth-1; cytotoxicity (signal decrease), % at 8.35 µM; actives 14% (n = 5,600); NIH/3T3 viability, CellTiter-Glo ATP luminescence, 90 h; AID 651742;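 active = mean signal decrease across replicates above about 35% based on untreated-well scatter, with enough replicates individually passing, limit read from the data; inconclusive = no rule stated though some were filed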;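 also: 0% = median of neutral control wells and 100% = median of positive control wells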
3T3 cytotox 2: cytotoxicity in mouse NIH/3T3 fibroblasts. shares compounds with T cruzi growth-1. NIH/3T3 viability, CellTiter-Glo ATP luminescence, 90 h. inhibition, % at 24.9 µM. actives 56% (n = 5,600). AID 651744;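 active = mean loss of cell viability signal at or above a set limit, and enough replicates individually reaching it; inconclusive = meets only the mean limit or only the replicate share; inactive = meets neither condition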;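 also: 0% = median of neutral control wells and 100% = median of positive control wells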
* = called active by the depositor; ? = inconclusive; · = no result shown. The sample as a whole holds a higher share of hits than the screen did.

SMILES	T cruzi growth-1	IDH1 mut inh	GASC1 inh	T cruzi growth-2	T cruzi growth-3	3T3 cytotox	3T3 cytotox 2
C[C@@H]1CN([C@@H](C)CO)C(=O)CCCn2cc(nn2)CO[C@H]1CN(C)Cc1ccccc1	121*	-4	7	-101	-67	-24	-13
COc1ccc(CNC(=O)C[C@H]2C[C@@H]3c4cc(NC(=O)C5CCC5)ccc4O[C@@H]3[C@H](CO)O2)cc1	165*	0	3	11	9	2	-6
C[C@H]1CN([C@@H](C)CO)S(=O)(=O)c2ccc(/C=C/c3ccccc3)cc2O[C@H]1CN(C)C(=O)NC1CCCC1	102*	·	-2	99*	73	34	102*
Cc1ccc(S(=O)(=O)Nc2ccc3c(c2)C(=O)N([C@@H](C)CO)C[C@@H](C)[C@@H](CN(C)C(=O)Nc2cccc4ccccc24)OCCCC[C@H](C)O3)cc1	92	·	-2	·	·	·	·
CC(=O)Nc1ccc2c(c1)nc1n2CCN(Cc2ccco2)C1	·	1	·	·	·	·	·
C[C@H](O)C#Cc1ccc2c(c1)O[C@@H](CN(C)Cc1cccnc1)[C@H](C)CN([C@@H](C)CO)S2(=O)=O	28	1	·	·	·	·	·
CC(C)CC#Cc1ccc2c(c1)O[C@H](CN(C)Cc1ccccn1)[C@H](C)CN([C@@H](C)CO)S2(=O)=O	126*	0	8	100*	52	22	104*
C[C@@H]1CN([C@@H](C)CO)C(=O)c2cc(NC(=O)Cc3ccccc3)ccc2O[C@H]1CN(C)Cc1ccc(-c2ccccc2)cc1	-11	2	14	·	·	·	·
Cc1cccc(C(=O)NCc2n[nH]c(=S)n2-c2ccccc2)c1	·	0	·	·	·	·	·
Cc1ccc(NC(=O)CSc2nccc(C)n2)cc1	·	0	·	·	·	·	·
C[C@@H]1CN([C@@H](C)CO)S(=O)(=O)c2ccc(C#CCN(C)C)cc2O[C@@H]1CN(C)Cc1cccnc1	?	0	6	99*	62	28	48*
CC=Cc1ccc2n(c1=O)C[C@@H]1[C@@H](CO)[C@H](C(=O)NCCC)[C@H]2N1C(=O)c1ccccc1F (mixture of isomers)	100*	·	-1	-4	11	-10	4
O=C(COc1ccc2ccccc2c1Br)Nc1ccccc1C(=O)N1CCCCC1	·	0	·	·	·	·	·
C[C@@H]1CCCCO[C@@H](CN(C)C(=O)Nc2ccc3c(c2)OCO3)[C@@H](C)CN([C@@H](C)CO)C(=O)c2cc(NC(=O)Nc3cccc4ccccc34)ccc2O1	·	0	-1	·	·	·	·
CC(C(=O)Nc1ccc(F)c(F)c1)N(c1ccc(Cl)cc1)S(C)(=O)=O (centres undefined)	·	3	·	·	·	·	·
C[C@@H]1CCCCO[C@H](CN(C)S(=O)(=O)c2ccc(Cl)cc2)[C@@H](C)CN([C@H](C)CO)C(=O)c2cc(NC(=O)C3CCCCC3)ccc2O1	36	-4	-1	·	·	·	·
O=C(Nc1ccccc1)N1C[C@@H]2[C@H](c3ccccc31)[C@H](CO)N2Cc1ccccc1Cl	?	·	0	97*	42	11	6
COc1ccc(-c2csc3ncnc(SCc4c(C)noc4C)c23)cc1	·	0	·	·	·	·	·
CCn1c(SCC(=O)Nc2ccc(F)c(Cl)c2)nnc1-c1ccncc1	·	0	·	·	·	·	·
C[C@H]1CCCCO[C@@H](CN(C)C(=O)Nc2ccc(C(F)(F)F)cc2)[C@@H](C)CN([C@@H](C)CO)C(=O)c2cc(NC(=O)Nc3cccc4ccccc34)ccc2O1	90	0	-1	·	·	·	·
O=C(Cc1ccc(O)cc1)OC1[C@@H](O)[C@@H](O)C(OC(=O)Cc2ccc(O)cc2)[C@H](O)[C@@H]1O (some centres undefined)	·	0	·	·	·	·	·
C[C@H]1CN([C@@H](C)CO)S(=O)(=O)c2ccc(C#Cc3ccc(F)cc3)cc2O[C@@H]1CN(C)S(=O)(=O)c1ccc(F)cc1	?	0	2	95*	113*	33	68*
COc1ccc(NC(=O)N(C)C[C@@H]2Oc3ncc(-c4cc5ccccc5o4)cc3C(=O)N([C@H](C)CO)C[C@@H]2C)cc1	109*	0	1	106*	41	32	34*
O=C(CCN1C(=O)C2C3C=CC(C3)C2C1=O)Nc1cccc2ccccc12 (centres undefined)	·	0	·	·	·	·	·
